Measured values reported in paper PMC10694180 (Heliyon, 2023).
“Also recorded” adds a separate entry of the source. Like-named read-outs stand apart in the source and are kept apart here. One block for each molecule: values may come before it.

Columns and labels:
[1] = molecular target: Hypoxia-inducible factor 1-alpha (HIF-1α) (Mus musculus, UniProt Q61221); experiment: Quantitative HIF-1α inhibitory assay; assay type: cell-based; settings: ELISA, cell extracts, 50 μM concentration (Fig. 3)
Method in brief: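 Mouse HIF-1α quantified with a simple-step ELISA kit run per the manufacturer. Cell lysate concentrates from fresh material were added to wells coated with double-stranded DNA carrying HIF-1α-binding HREs. Bound HIF-1α was detected with a primary mouse anti-HIF-1α antibody and a labelled secondary anti-mouse antibody, and absorbance was read at 450 nm.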

[2] = tested on: hypoxia induced ID8 mouse ovarian epithelial cell line; experiment: MTT assay, hypoxia induced ovarian cancer cell line ID8; assay type: cell-based; settings: for inhibition of cell proliferation: ID8 cells, 50 μM concentration; for IC50: 72 h
Method in brief: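 Hypoxia-induced mouse ID8 ovarian epithelial cells were seeded in 96-well plates and exposed to test compound or control. MTT was added 72 h after drug addition, and the resuspended formazan was read by absorbance. Growth inhibition (%) = [1 − (A/B)] × 100, where A is treated wells and B is control wells; n = 3.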

[3] = Solubility data of synthesized compounds; assay type: physicochemical; settings: solvents: DMSO, ethanol, ethanolic water
[4] = Mus musculus, Epithelial cell, read-out: IC50 (μM), viability of Ovarian cancer cell lines ID8, hypoxia induced ID8, MTT, 72 h, n = 3
[5] = read-out: IC50 (μM), viability of Ovarian cancer cell lines ID8, hypoxia induced ID8, MTT, n = 3

Sequence of Hypoxia-inducible factor 1-alpha (HIF-1α) (Q61221 whole entry): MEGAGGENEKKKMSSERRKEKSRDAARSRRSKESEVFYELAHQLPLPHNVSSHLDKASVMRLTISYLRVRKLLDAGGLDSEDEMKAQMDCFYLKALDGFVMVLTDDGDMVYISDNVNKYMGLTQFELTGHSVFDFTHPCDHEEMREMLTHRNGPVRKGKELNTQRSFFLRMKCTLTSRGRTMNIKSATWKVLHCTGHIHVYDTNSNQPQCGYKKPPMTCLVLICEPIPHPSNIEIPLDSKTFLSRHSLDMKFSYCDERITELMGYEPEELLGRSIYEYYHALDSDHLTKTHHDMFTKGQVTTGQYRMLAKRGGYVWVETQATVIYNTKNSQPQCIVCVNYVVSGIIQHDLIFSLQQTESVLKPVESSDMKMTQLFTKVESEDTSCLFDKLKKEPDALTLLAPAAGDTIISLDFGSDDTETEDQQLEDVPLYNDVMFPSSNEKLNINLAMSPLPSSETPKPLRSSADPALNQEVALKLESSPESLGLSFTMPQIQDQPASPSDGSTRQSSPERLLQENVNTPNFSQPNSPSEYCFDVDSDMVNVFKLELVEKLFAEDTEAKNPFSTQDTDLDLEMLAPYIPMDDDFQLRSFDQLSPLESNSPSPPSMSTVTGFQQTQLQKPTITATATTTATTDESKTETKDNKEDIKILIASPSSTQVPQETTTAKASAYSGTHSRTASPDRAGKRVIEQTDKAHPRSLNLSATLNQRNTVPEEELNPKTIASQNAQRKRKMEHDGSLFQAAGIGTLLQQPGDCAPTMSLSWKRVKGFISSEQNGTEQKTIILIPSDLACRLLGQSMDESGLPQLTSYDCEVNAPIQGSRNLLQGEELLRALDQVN

SMILES: O=C(CSc1nc2ccccc2s1)N1CCOCC1 [Compound 1m, 2-(1,3-benzothiazol-2-ylsulfanyl)-1-(morpholin-4-yl) ethanone]
IC50 [2, 4]: 32.4 ± 0.67 µM

SMILES: O=C(CNCc1ccc(Cl)cc1)N1CCOCC1 [Compound 1j, 2-[(4-chlorobenzyl)amino]-1-(morpholin-4-yl) ethanone]
solubility [3]: only soluble in DMSO | IC50 [2, 4]: 21.49 ± 0.11 µM

SMILES: Cc1ccc(C(C)C)c(OCC(=O)N2CCOCC2)c1 [Compound 1i, 2-[5-methyl-2-(propan-2-yl)phenoxy]-1-(morpholin-4-yl) ethanone]
inhibition of HIF-1α [1]: significant inhibitory effects; also recorded: optimal activity; also recorded: good inhibition | inhibition of cell proliferation [2]: maximum inhibition | IC50 [2, 4]: 11.2 ± 0.22 µM

SMILES: O=C(CNc1nnc(-c2ccccc2)o1)N1CCOCC1 [Compound 1l, 1-(morpholin-4-yl)-2-[(5-phenyl-1,3,4-oxadiazol-2-yl)amino] ethanone]
IC50 [2, 4]: 15.6 µM | inhibition at 50 µM ([2]; Mus musculus, ID8, read-out: inhibition of cell proliferation): 60% | IC50 [2, 5]: 15.6 ± 0.77 µM

SMILES: O=C(CN1CCOCC1)N1CCOCC1 [Compound 1a, 1,2-di (morpholin-4-yl) ethanone]
IC50 [2, 4]: 23.9 ± 0.61 µM

SMILES: O=C(CN1CCCC1)N1CCOCC1 [Compound 1b, 1-(morpholin-4-yl)-2-(pyrrolidin-1-yl) ethanone]
IC50 [2, 4]: 14.8 ± 0.7 µM

SMILES: N.N.[Cl][Pt][Cl] [Cisplatin, reference compound]
inhibition of cell proliferation [2]: 60% | IC50 [2, 5]: 8.5 ± 0.23 µM | IC50 ([2]; read-out: IC50 (μM), viability of Ovarian cancer cell lines ID8, hypoxia induced ID8, MTT, n = 3, listed as cisplatin): 8.5 µM

More lines, main results first:

IC50 [2, 4]: 9.4 µM | IC50 [2, 5]: 9.41 ± 0.73 µM
SMILES: O=C(CNc1ccc(F)cc1)N1CCOCC1 [Compound 1h, 2-[(4-fluorophenyl)amino]-1-(morpholin-4-yl) ethanone]
inhibition of HIF-1α [1]: significant inhibitory effects; also recorded: optimal activity; also recorded: good inhibition | inhibition of cell proliferation [2]: maximum inhibition

inhibition of HIF-1α [1]: lesser inhibition | IC50 [2, 4]: 25.3 ± 0.82 µM
SMILES: COc1cccc(NCC(=O)N2CCOCC2)c1 [Compound 1d, 2-[(3-methoxyphenyl)amino]-1-(morpholin-4-yl) ethanone]

solubility [3]: only soluble in DMSO | IC50 [2, 4]: 146.1 ± 0.56 µM
SMILES: O=C(COc1ccccc1)N1CCOCC1 [Compound 1g, 1-(morpholin-4-yl)-2-phenoxyethanone]

IC50 [2, 4]: 15.7 ± 0.64 µM
SMILES: O=C(CNc1ccccn1)N1CCOCC1 [Compound 1c, 1-(morpholin-4-yl)-2-(pyridin-2-ylamino) ethanone]
inhibition of HIF-1α [1]: significant inhibitory effects; also recorded: optimal activity; also recorded: promising activities

solubility [3]: only soluble in DMSO | IC50 [2, 4]: 47.9 ± 0.75 µM
SMILES: O=C(CNCc1ccccc1)N1CCOCC1 [Compound 1n, 2-(benzylamino)-1-(morpholin-4-yl) ethanone]

IC50 [2, 4]: 26.4 ± 0.72 µM
SMILES: COc1ccc(NCC(=O)N2CCOCC2)cc1 [Compound 1e, 2-[(4-methoxyphenyl)amino]-1-(morpholin-4-yl)ethanone]

IC50 [2, 4]: 64.2 ± 0.88 µM
SMILES: O=C(CNCc1ccc(F)cc1)N1CCOCC1 [Compound 1k, 2-[(4-fluorobenzyl)amino]-1-(morpholin-4-yl) ethanone]

IC50 [2, 4]: 158.4 ± 0.66 µM
SMILES: COc1ccccc1NCC(=O)N1CCOCC1 [Compound 1f, 2-[(2-methoxyphenyl)amino]-1-(morpholin-4-yl) ethanone]
